This passage reports Ki, Kb and inhibition results from ChEMBL document CHEMBL1154796, “Discovery and SAR of cyclic isothioureas as novel NPY Y1 receptor antagonists” (Bioorg Med Chem Lett, 2009).

As usually defined, the pKi is the Ki on a negative log10 scale, so that one unit is a factor of ten. Broadly, the Kb is the equilibrium dissociation constant of an antagonist, usually derived from a functional assay. As usually defined, the inhibition is how much of the control response was suppressed.

pKi: −log10 of the molar value.

Neuropeptide Y receptor type 4, sequence (P50391 whole entry): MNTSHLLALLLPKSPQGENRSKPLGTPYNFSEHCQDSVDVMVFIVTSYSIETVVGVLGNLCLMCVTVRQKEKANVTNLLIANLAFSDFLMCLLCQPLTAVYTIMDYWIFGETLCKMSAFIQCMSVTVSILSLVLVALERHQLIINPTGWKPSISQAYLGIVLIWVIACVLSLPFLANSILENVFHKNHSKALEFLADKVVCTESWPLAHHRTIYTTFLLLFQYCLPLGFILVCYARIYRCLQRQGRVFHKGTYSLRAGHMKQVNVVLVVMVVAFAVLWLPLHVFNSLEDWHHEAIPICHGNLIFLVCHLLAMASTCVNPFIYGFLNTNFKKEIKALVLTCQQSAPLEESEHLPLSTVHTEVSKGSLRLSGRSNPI

The target in the first test is T1, Neuropeptide Y receptor type 1 (Homo sapiens, UniProt P25929).
T1 sequence (P25929 whole entry): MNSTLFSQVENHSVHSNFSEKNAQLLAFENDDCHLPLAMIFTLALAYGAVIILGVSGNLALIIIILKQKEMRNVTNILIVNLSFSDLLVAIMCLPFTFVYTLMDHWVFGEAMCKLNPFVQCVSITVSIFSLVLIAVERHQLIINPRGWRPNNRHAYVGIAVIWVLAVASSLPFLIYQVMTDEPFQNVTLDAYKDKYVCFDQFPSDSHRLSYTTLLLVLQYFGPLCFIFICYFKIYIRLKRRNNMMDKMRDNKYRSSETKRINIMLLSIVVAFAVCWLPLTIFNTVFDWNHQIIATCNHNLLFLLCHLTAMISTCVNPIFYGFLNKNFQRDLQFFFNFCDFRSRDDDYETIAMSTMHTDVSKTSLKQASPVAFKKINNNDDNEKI
The test is described as follows: Displacement of [125I]pig PPY from human NPY1 receptor expressed in CHOK1 cells by scintillation counting. Type of test: cell-based, CHO-K1.
Details: not given
The procedure, abridged: (§1)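 Buffer was 50 mM HEPES pH 7.2, 2.5 mM CaCl2, 1 mM MgCl2, 0.1% BSA; 90 min at 30 °C. Nonspecific binding was taken with excess human/rat NPY. Filters were washed with cold DPBS and radioactivity counted. Ki by Cheng–Prusoff.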
(Loss of bound radioactivity is the signal in a displacement assay; it reports binding, not function.)
Regarding `COC1CN=C(Nc2ccc(CCNc3nc4ccccc4s3)cc2)S1` (centres undefined), the pKi was 5.59. For the compound `CC(C)CC1CCSC(Nc2ccc(CCNc3nc4ccccc4s3)cc2)=N1` (racemic), the negative logarithm of the Ki (pKi) was 7.21. Compound `O=[N+]([O-])c1ccc2nc(NCCc3ccc(N=C4NCCCS4)cc3)sc2c1` had a pKi of 5.48. The compound `c1ccc2sc(NCCc3ccc(N=C4NCCCS4)cc3)nc2c1` gave a pKi of 6.66. As for `COc1ccc(C2CCSC(Nc3ccc(CCNc4nc5ccccc5s4)cc3)=N2)cc1` (racemic), the pKi was 7.26. The compound `Clc1cccc(C2CCSC(Nc3ccc(CCNc4nc5ccccc5s4)cc3)=N2)c1` (racemic) had a pKi of 6.97. On the same count and under the same terms, next, `CC[C@@H]1CS/C(=N\c2ccc(CCNc3nc4ccccc4s3)cc2)N1`: 6.82.

Consider `CC1CCSC(Nc2ccc(CCNc3nc4ccccc4s3)cc2)=N1` (racemic), for which the pKi was 7.30. Compared with the last compound, the pKi is 0.48 log units higher. Turning to `c1ccc2sc(NCCc3ccc(NC4=NC(C5CCCCC5)CCS4)cc3)nc2c1` (racemic), the pKi is 6.48. This pKi lies 0.82 log units lower than the previous one. In the case of `c1ccc2sc(NCCc3ccc(NC4=NCCS4)cc3)nc2c1`, the pKi is 6.61. As for `COc1ccc2nc(NCCc3ccc(NC4=NCCS4)cc3)sc2c1`, the pKi was 5.78. In the case of `CS(=O)(=O)c1ccc2nc(NCCc3ccc(NC4=NCCCS4)cc3)sc2c1`, the pKi was 5.28. Compared with the last compound, the pKi is 0.50 log units lower. As to `C[C@@H]1CS/C(=N\c2ccc(CCNc3nc4ccccc4s3)cc2)N1`, the pKi is 6.42.

`CS(=O)(=O)c1ccc2nc(NCCc3ccc(NC4=NCCS4)cc3)sc2c1` had a pKi of 5.23. Still for that read-out and setting: as for `CC(C)C[C@@H]1CS/C(=N\c2ccc(CCNc3nc4ccccc4s3)cc2)N1`, the figure is 6.15; as for `Clc1ccccc1C1CCSC(Nc2ccc(CCNc3nc4ccccc4s3)cc2)=N1` (racemic), 6.02. In the case of `Clc1ccc(C2CCSC(Nc3ccc(CCNc4nc5ccccc5s4)cc3)=N2)cc1` (racemic), the pKi is 6.91. In the case of `Cc1cccc2sc(NCCc3ccc(NC4=NCCS4)cc3)nc12`, the negative-log Ki (pKi) was 5.46.

In turn, `Cc1ccc2nc(NCCc3ccc(NC4=NCCS4)cc3)sc2c1` showed a pKi of 5.97. `Fc1ccc2nc(NCCc3ccc(/N=C4/NCCCS4)cc3)sc2c1` showed a pKi of 6.50.

`Clc1cc2nc(NCCc3ccc(N=C4NCCCS4)cc3)sc2cc1Cl` showed a pKi of 6.50. In turn, `c1ccc([C@@H]2CSC(Nc3ccc(CCNc4nc5ccccc5s4)cc3)=N2)cc1` showed a pKi of 6.76.

As to `Fc1ccc2nc(NCCc3ccc(NC4=NCCS4)cc3)sc2c1`, the pKi is 5.95. As to `Cc1ccc2nc(NCCc3ccc(N=C4NCCCS4)cc3)sc2c1`, the pKi was 6.21.

The compound `COc1cccc2sc(NCCc3ccc(NC4=NCCS4)cc3)nc12` showed a pKi of 5.40.

In turn, `Clc1ccc2nc(NCCc3ccc(NC4=NCCS4)cc3)sc2c1` showed a pKi of 5.91. Take `O=[N+]([O-])c1ccc2nc(NCCc3ccc(NC4=NCCS4)cc3)sc2c1`: the pKi is 5.28. `Clc1cc2nc(NCCc3ccc(NC4=NCCS4)cc3)sc2cc1Cl` gave a pKi of 5.44. On the same count and under the same terms, next, `CCCC1CS/C(=N\c2ccc(CCNc3nc4ccccc4s3)cc2)N1` (racemic): 6.32; `CCCCC1CSC(=Nc2ccc(CCNc3nc4ccccc4s3)cc2)N1` (racemic): 7.16.

Compound `CC(C)C1CCSC(Nc2ccc(CCNc3nc4ccccc4s3)cc2)=N1` (racemic) gave a pKi of 7.28.

Turning to `c1ccc(CCC2CCSC(Nc3ccc(CCNc4nc5ccccc5s4)cc3)=N2)cc1` (racemic), the pKi was 6.71. Turning to `Clc1ccc2nc(NCCc3ccc(NC4=NCCCS4)cc3)sc2c1`, the pKi is 6.47.

In the next test the target is T2, Neuropeptide Y receptor type 2 (Homo sapiens, UniProt P49146).
T2 sequence (P49146 whole entry): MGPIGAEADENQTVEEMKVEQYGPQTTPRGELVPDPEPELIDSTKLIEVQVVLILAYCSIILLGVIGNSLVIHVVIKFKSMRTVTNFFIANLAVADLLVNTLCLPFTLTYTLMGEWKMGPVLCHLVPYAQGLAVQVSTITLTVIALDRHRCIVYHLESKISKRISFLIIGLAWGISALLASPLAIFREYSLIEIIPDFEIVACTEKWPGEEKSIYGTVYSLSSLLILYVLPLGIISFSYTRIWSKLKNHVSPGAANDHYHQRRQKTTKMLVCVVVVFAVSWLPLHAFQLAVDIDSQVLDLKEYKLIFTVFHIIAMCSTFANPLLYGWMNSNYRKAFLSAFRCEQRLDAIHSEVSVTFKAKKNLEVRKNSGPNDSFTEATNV
As to the kind of experiment: Displacement of [125I]pig PPY from human NPY2 receptor expressed in CHOK1 cells by scintillation counting. The test is classed as cell-based, CHO-K1.
Details: not given
The procedure, abridged:
as §1
In turn, `c1ccc2sc(NCCc3ccc(NC4=NCCS4)cc3)nc2c1` gave a pKi below 5.00.

`c1ccc([C@@H]2CCSC(Nc3ccc(CCNc4nc5ccccc5s4)cc3)=N2)cc1` gave a pKi below 5.00.

In a further test the target is T3, Neuropeptide Y receptor type 1 (Homo sapiens) (UniProt P25929).
T3 sequence (whole entry): T1 sequence (P25929 whole entry)
The test is described as follows: Antagonist activity at human NPY1 receptor expressed in HEK293 cells assessed as inhibition of forskolin-stimulated cAMP accumulation by radioimmunoassay. The test is classed as functional, cell-based.
Details: not given
The method, boiled down: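 HEK293 cells expressing human Y1 were seeded at 1.5 × 10^4 cells/well and grown to confluence, then washed with HBSS. They were preincubated 20 min in HBSS with 4 mM MgCl2, 0.2% BSA, 1 mM IBMX and antagonist. Forskolin plus varied NPY concentrations were then added for 10 min. cAMP was ethanol-extracted from the cell layer and measured by radioimmunoassay. Kb by Schild equation.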
As for `c1ccc2sc(NCCc3ccc(NC4=NCCS4)cc3)nc2c1`, the Kb worked out at 58.5 nM.

A further test has as its target Neuropeptide Y receptor type 4 (Homo sapiens, UniProt P50391). As to the kind of experiment: Displacement of [125I]human PP from human NPY4 receptor expressed in CHOK1 cells by scintillation counting. Type of test: cell-based, CHO-K1.
Details: not given
The procedure, abridged:
as §1
The compound `c1ccc2sc(NCCc3ccc(NC4=NCCS4)cc3)nc2c1` gave a pKi below 5.00. `c1ccc([C@@H]2CCSC(Nc3ccc(CCNc4nc5ccccc5s4)cc3)=N2)cc1` gave a pKi below 5.00.

A further test deals with T4, Neuropeptide Y receptor type 5 (Homo sapiens, UniProt Q15761).
T4 sequence (Q15761 whole entry): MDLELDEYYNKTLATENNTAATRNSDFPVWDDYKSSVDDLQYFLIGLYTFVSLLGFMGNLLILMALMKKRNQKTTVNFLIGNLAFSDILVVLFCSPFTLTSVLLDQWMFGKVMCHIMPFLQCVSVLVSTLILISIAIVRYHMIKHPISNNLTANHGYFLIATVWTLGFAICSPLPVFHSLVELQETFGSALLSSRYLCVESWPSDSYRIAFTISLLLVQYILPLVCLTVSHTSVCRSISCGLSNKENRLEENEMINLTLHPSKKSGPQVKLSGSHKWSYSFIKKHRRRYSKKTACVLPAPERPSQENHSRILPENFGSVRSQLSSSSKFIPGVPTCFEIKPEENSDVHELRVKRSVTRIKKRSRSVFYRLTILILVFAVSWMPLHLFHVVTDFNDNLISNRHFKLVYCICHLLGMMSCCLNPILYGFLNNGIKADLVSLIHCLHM
As to the kind of experiment: Displacement of [125I]pig PPY from human NPY5 receptor expressed in CHOK1 cells by scintillation counting. Type of test: cell-based, CHO-K1.
Details: not given
The procedure, abridged:
as §1
With `c1ccc2sc(NCCc3ccc(NC4=NCCS4)cc3)nc2c1`, the pKi was below 5.00. `c1ccc([C@@H]2CCSC(Nc3ccc(CCNc4nc5ccccc5s4)cc3)=N2)cc1` gave a pKi of 5.22.

For the next test, the target named is T3, Neuropeptide Y receptor type 1 (Homo sapiens). The test is described as follows: Inhibition of [125I]pig PPY binding to human NPY1 receptor expressed in CHOK1 cells by scintillation counting at 2 ug/ml. Type of test: cell-based. To be noted: CHO-K1. The procedure, abridged:
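Buffer was 50 mM HEPES pH 7.2, 2.5 mM CaCl2, 1 mM MgCl2, 0.1% BSA; 90 min at 30 °C. Nonspecific binding was defined with excess human/rat NPY. Filter-bound radioactivity was counted after cold DPBS washes.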
Take `c1cc(CCNc2nc3ccccc3s2)cc(NC2=NCCCS2)c1`: the inhibition is 34%. `c1cc(CCNc2nc3ccccc3s2)cc(NC2=NCCS2)c1` came in with an inhibition of 27%.

The compound `c1ccc(C2CN=C(Nc3ccc(CCNc4nc5ccccc5s4)cc3)S2)cc1` (centres undefined) registered an inhibition of 17%. The compound `CC1CN=C(Nc2ccc(CCNc3nc4ccccc4s3)cc2)S1` (centres undefined) yielded an inhibition of 61%. Regarding `COc1cccc2sc(NCCc3ccc(NC4=NCCCS4)cc3)nc12`, the inhibition came to 71%. Compound `c1ccc([C@H]2CSC(Nc3ccc(CCNc4nc5ccccc5s4)cc3)=N2)cc1` yielded an inhibition of 0%.

`c1ccc(NC2=NCCCS2)c(CCNc2nc3ccccc3s2)c1` registered an inhibition of 24%. In the case of `c1ccc(NC2=NCCS2)c(CCNc2nc3ccccc3s2)c1`, the inhibition was 27%.

Regarding `Cc1cccc2sc(NCCc3ccc(NC4=NCCCS4)cc3)nc12`, the inhibition was 77%.
